In general, IC50 refers to the concentration needed to halve the response being measured. By MIC is commonly meant the least concentration at which growth counts as inhibited.

Consider 4 compounds from ChEMBL document CHEMBL3751681, “Natural product-based synthesis of novel anti-infective isothiocyanate- and isoselenocyanate-functionalized amphilectane diterpenes” (Bioorg Med Chem Lett, 2016).

Data set [1] can be described thus: Selectivity index, ratio of IC50 for African green monkey Vero cells to MIC for Mycobacterium tuberculosis H37Rv ATCC 27294. The following applies: read-out: Selectivity Index. The class given is toxicity, cell-based.
Data set [2] has as its system Plasmodium falciparum. Description: Antiplasmodial activity against chloroquine-sensitive Plasmodium falciparum 3D7 infected in human RBCs after 72 hrs by SYBR Green based parasite proliferation assay. The class given is functional, organism-based. To be noted: 3D7, 72 h. A digest of the protocol:
(§1)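 P. falciparum (3D7 or Dd2) grown in human O+ erythrocytes in RPMI 1640 with gentamicin, hypoxanthine, HEPES, bicarbonate, glucose, Albumax and 5% human serum. Gassed with 3% CO2, 1% O2, 96% N2 and held at 37°C. Parasites exposed to serial compound dilutions for 72 h. Parasite DNA increase read by SYBR Green fluorescence (ex 495, em 525 nm).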

Data set [3] can be described thus: Selectivity index, ratio of IC50 for African green monkey Vero cells to IC50 for chloroquine-resistant Plasmodium falciparum Dd2. Type of data set: toxicity, cell-based. The following applies: read-out: Ratio IC50.
Another data set has as its system Vero. Description: Cytotoxicity against African green monkey Vero cells by MTS assay. The class given is cell-based. The following applies: Chlorocebus sabaeus.
Data set [4] concerns Plasmodium falciparum. In words: Antiplasmodial activity against chloroquine-resistant Plasmodium falciparum Dd2 infected in human RBCs after 72 hrs by SYBR Green based parasite proliferation assay. The following applies: Dd2, 72 h. Type of data set: functional, organism-based. A digest of the protocol:
as §1

Data set [5] is described as follows: Selectivity index, ratio of IC50 for African green monkey Vero cells to IC50 for chloroquine-sensitive Plasmodium falciparum 3D7. Type of data set: toxicity, cell-based. The following applies: read-out: Ratio IC50.
Data set [6] concerns Mycobacterium tuberculosis. In words: Antimycobacterial activity against Mycobacterium tuberculosis H37Rv ATCC 27294 by microplate alamar blue assay. Type of data set: functional. A digest of the protocol: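 Mtb H37Rv tested in the microplate Alamar blue assay; rifampicin served as positive control.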
In general terms: Resazurin is reduced to fluorescent resorufin, in cell work by metabolically active cells.

The structures appear in SMILES notation. Values after ≈ are worked out from the molar mass of the structure shown. Some results are limits rather than exact numbers.

On to `C=C1CC[C@@]2(N=C=S)[C@H]3[C@H](CC[C@@H]2C)[C@@H](C)C[C@@H](CC(C)(C)N=C=S)[C@H]13`, for which the selectivity ratio in data set [1] was over 1; in data set [3], over 9; in data set [5] it was over 8. Also, the figures for the IC50 in the data set on Plasmodium falciparum [2], with Vero and with Plasmodium falciparum [4] were 11.8 µM, over 100 µM and 11.6 µM, respectively. Moreover, the minimal inhibitory concentration (MIC) in data set [6] was 99.1 µM (≈ 38.5 µg/mL).

In the case of `C=C1CC[C@@]2(N=C=[Se])[C@H]3[C@H](CC[C@@H]2C)[C@@H](C)C[C@@H](CC(C)(C)N=C=[Se])[C@H]13`, the selectivity ratio worked out at 12.4 in data set [1], 7360 in data set [3] and 19400 in data set [5]. In addition, the values for the IC50 in the data set on Plasmodium falciparum [2], in the data set on Vero and in the data set with Plasmodium falciparum [4] were 0.0025 µM, 48.6 µM and 0.0066 µM, respectively. In data set [6], this compound displayed an MIC of 3.9 µM (≈ 1.88 µg/mL).

As for `[C-]#[N+]C(C)(C)C[C@@H]1C[C@H](C)[C@H]2CC[C@H](C)[C@@]3([N+]#[C-])CCC(=C)[C@@H]1[C@H]23` [DIISOCYANOAMPHILECTENE], the selectivity ratio in data set [1] came to 10.2; in data set [3], 32200; in data set [5], 83100. Further, the IC50 in the data set with Plasmodium falciparum [4] was found to be 0.0031 µM. Moreover, the MIC in data set [6] was 9.8 µM (≈ 3.18 µg/mL).

For `CO[C@H]1/C=C/O[C@@]2(C)Oc3c(C)c(O)c4c(O)c(c(/C=N/N5CCN(C)CC5)c(O)c4c3C2=O)NC(=O)/C(C)=C\C=C\[C@H](C)[C@H](O)[C@@H](C)[C@@H](O)[C@@H](C)[C@H](OC(C)=O)[C@@H]1C` [RIFAMPIN], in data set [1], the selectivity ratio was over 1100. Besides, the IC50 in the data set on Vero was over 100 µM. This compound also had an MIC in data set [6] of 0.09 µM (≈ 0.0741 µg/mL).
